# Screening results (PubChem)
# CHRM4 antagonist = human M4 muscarinic receptor antagonists, primary screen, CHO cells, Fluo-8 calcium fluorescence; Muscarinic acetylcholine receptor M4 (Homo sapiens), P08173; CHO-hM4 cells, ACh EC80; inhibition, % at 3 µM; hit rate 0.73% among 360,000;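 active = inhibition above its plate's cutoff, the mean inhibition of sample wells plus 3 SD, cut at about 27% in these data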;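 also: 0% = acetylcholine EC80 with DMSO and 100% = DMSO without agonist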
# Target sequence (P08173 whole entry, looked up): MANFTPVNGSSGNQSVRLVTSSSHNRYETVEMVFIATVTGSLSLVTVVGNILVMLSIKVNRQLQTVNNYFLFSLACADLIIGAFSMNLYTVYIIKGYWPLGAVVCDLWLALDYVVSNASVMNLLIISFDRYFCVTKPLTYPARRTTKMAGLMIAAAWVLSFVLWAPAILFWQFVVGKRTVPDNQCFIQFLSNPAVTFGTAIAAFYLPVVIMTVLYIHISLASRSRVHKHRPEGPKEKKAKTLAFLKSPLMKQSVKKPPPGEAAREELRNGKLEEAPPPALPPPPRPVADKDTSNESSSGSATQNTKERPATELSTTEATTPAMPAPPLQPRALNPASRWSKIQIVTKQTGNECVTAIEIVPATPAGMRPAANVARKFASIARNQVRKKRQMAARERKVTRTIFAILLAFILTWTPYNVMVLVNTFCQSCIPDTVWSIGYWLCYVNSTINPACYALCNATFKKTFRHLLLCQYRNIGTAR
# M5 ag = human M5 muscarinic receptor agonists, primary screen, CHO-K1 cells, Fluo-8 calcium fluorescence | Muscarinic acetylcholine receptor M5 (Homo sapiens), P08912 | hit rate 0.19% among 360,000 | activation, % at 3 µM | CHO-K1 hM5 cells; 0% DMSO wells, 100% maximal acetylcholine response | AID 624037, 2012;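 active = activation above the run's mean over test compounds plus 3 SD, cut at about 23% in these data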;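 also: signal is peak over basal fluorescence ratio across the kinetic read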
# M4 PAM = human M4 muscarinic receptor positive allosteric modulators, primary screen, CHO-K1 cells, Fluo-8 calcium fluorescence | Muscarinic acetylcholine receptor M4 (Homo sapiens), P08173 | CHO-K1 hM4/Gqi5, ACh EC20; 0% = ACh EC20, 100% = maximal ACh | activation, % at 3 µM | hit rate 0.4% among 360,000;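 active = activation above its plate's cutoff, the mean activation of sample wells plus 3 SD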
# M5 PAM = human M5 muscarinic receptor positive allosteric modulators, primary screen, CHO-K1 cells, Fluo-8 calcium fluorescence | activation, % at 3 µM | hit rate 0.3% among 360,000 | Muscarinic acetylcholine receptor M5 (Homo sapiens), P08912 | CHO-K1 hM5, ACh EC20 PAM; 0% = ACh EC20, 100% = ACh EC100 | AID 624038, 2012;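 active = activation above the run cutoff, the mean activation of all test compounds plus 3 SD, cut at about 18% in these data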
#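 Assay system – human M5 receptor in CHO-K1 cells · Read-out – % activation, ACh-normalized · Technique – Fluo-8 calcium fluorescence · Dosing – single-point, 3 µM nominal · Incubation – Fluo-8 loading 80 min at 37 °C plus 30 min room temperature · Repeats – singlicate, one well per test compound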
# M4 ag = human M4 muscarinic receptor agonists, primary screen, CHO-K1 cells, Fluo-8 calcium fluorescence. hit rate 0.14% among 360,000. Muscarinic acetylcholine receptor M4 (Homo sapiens), P08173. CHO-K1 hM4/Gqi5; vehicle 0%, full acetylcholine response 100%. activation, % at 3 µM;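 active = activation above the run mean over all test wells plus 3 SD, cut at about 32% in these data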;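 also: peak over basal fluorescence ratio per well then scaled between controls; 0% = DMSO wells and 100% = acetylcholine at EC100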
# M5 antag = human M5 muscarinic receptor antagonists, primary screen, CHO cells, Fluo-8 calcium fluorescence; hit rate 0.59% among 360,000; Muscarinic acetylcholine receptor M5 (Homo sapiens), P08912; CHO-hM5 cells, ACh EC80; inhibition, % at 3 µM; AID 624040, 2012;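 active = inhibition above a per-plate cutoff, the mean of that plate's test compounds plus 3 SD, cut at about 27% in these data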;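 also: 0% = acetylcholine EC80 with DMSO and 100% = DMSO without agonist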
# The depositor's hits bear a star. Sampled rows, rich in hits. Any-hit rate of the full collection: about 1.8%.
SMILES,CHRM4 antagonist,M5 ag,M4 PAM,M5 PAM,M4 ag,M5 antag
COc1ccc(C(=O)Oc2cc3c4c(c2)C(C)=CC(C)(C)N4C(=O)C3=O)cc1OC,5,12,4,-7,2,7
CCOC(=O)C1(C)CCN1C(=O)c1ccccc1C(F)(F)F (stereo not given),-11,2,12,-2,1,12
CC(=O)c1ccc(N2CCC(c3cc(-c4ccc(Cl)cc4)n[nH]3)CC2)c([N+](=O)[O-])c1,29*,1,-16,-10,4,14
O=C(NCc1ccco1)c1cccc(NS(=O)(=O)c2ccccc2F)c1,18,5,13,19*,1,21
O=C1c2cccc3c(N4CCCCC4)ccc(c23)C(=O)N1c1ccccc1O,35*,28*,-17,-20,39*,35*
COc1ccc(OC)c(C2C=C(C34CC5CC(CC(C5)C3)C4)NC(=S)N2)c1 (stereo not given),43*,-3,-17,-11,-1,11
O=C(Nc1cccnc1)Nc1cc(Cl)cc(Cl)c1,15,8,-15,-18,17,30*
O=C(CCN1CCc2ccccc2C1)Nc1ccccc1,-14,-6,6,35*,1,-4
CCCCCC(=O)Nc1cc(S(=O)(=O)N2CCOCC2)ccc1N1CCCC1,7,2,-4,30*,0,25
Cc1ccc(N(CC(=O)NCc2ccc(F)cc2)C(=O)c2csnn2)c(C)c1,-2,-2,-1,-1,2,4
COc1cc(/C=C(\C#N)c2nc3ccccc3o2)ccc1O,20,53*,-23,-24,30,46*
O=C(Nc1ccc(F)c(Cl)c1)c1ccc2c(c1)OCO2,-5,-7,-1,6,2,-14
CCN(CC)S(=O)(=O)c1cccc(NC(=O)/C=C/c2cccc([N+](=O)[O-])c2)c1,17,-1,-18,-19,19,33*
COc1cc2oc(=O)ccc2cc1[C@@H](O)[C@@H]1OC(C)(C)OC1(C)C,3,3,3,-6,2,7
Cc1ccc(S(=O)(=O)NC(C)C(=O)OCC(=O)Nc2sccc2C(N)=O)cc1 (stereo not given),2,0,-3,-2,1,3
COc1ccc2nc(NC(=O)Nc3ccccc3)sc2c1,43*,7,-18,-13,18,5
Cc1cccc(CNc2ccc(S(=O)(=O)N3CCCCC3)cc2)c1,-7,-2,0,-19,4,14
CCC1CCCCN1CCCNC(=O)c1cn(CC)c2ccc(S(=O)(=O)N3CCc4ccccc4C3)cc2c1=O (stereo not given),31*,-15,-23,0,-1,5
O=C(CSc1ncnc2c1nnn2Cc1ccccc1F)NCC1CCCO1 (stereo not given),-1,-5,-1,-6,1,13
Cc1nc2ccccn2c1C(=O)NNS(=O)(=O)c1ccc(C(C)(C)C)cc1,9,6,-1,-17,13,28*
CCn1c(=O)c(=O)[nH]c2cc(C(=O)NC3CCCc4ccccc43)ccc21 (stereo not given),14,2,36*,0,-2,-1
CCOC(=O)N(C)c1c(CC)nc2c(OCc3cc(Cl)cc(Cl)c3)cccn12,-2,-2,-8,-2,3,0
Cc1ccn(-c2cc(O)c(-n3ccc(C)n3)cc2O)n1,-11,-1,11,-1,1,0
CC(=O)c1ccc(-c2ccc(C(=O)N3CCC(C(N)=O)CC3)o2)cc1,-25,-4,6,-8,1,5
Fc1c(F)c(F)c(/C=N/NC(=S)Nc2cccnc2)c(F)c1F,-9,-2,19*,7,3,-6
SMILES,CHRM4 antagonist,M5 ag,M4 PAM,M5 PAM,M4 ag,M5 antag
O=C(C1CC(=O)N(c2ccc(Cl)cc2)C1)N1CCC(c2nc3ccccc3[nH]2)CC1 (stereo not given),2,-6,-7,6,1,-9
c1ncn(C23CC4CC(CC(C4)C2)C3)n1,-16,-3,11,21*,0,1
Cc1ccc(NS(=O)(=O)c2ccc(OCC(=O)Nc3cccc([N+](=O)[O-])c3)c(C)c2)cc1,30*,-5,-28,-8,4,9
CC(C)CC1NC(=O)c2cc3ccccc3cc2-n2c1nc1ccc(F)cc1c2=O (stereo not given),-30,-3,5,-10,2,-2
CSC1=NSC2=NC(=O)/C(=C/c3coc4ccc(O)cc4c3=O)C(=N)N12,20,53*,-8,-5,26,28*
COc1ccc(C(=O)Nc2cc(Cl)ccc2C(=O)O)cc1,-1,4,9,20*,0,2
Cc1cc(/C=C2/SC(=S)N(c3ccc([N+](=O)[O-])cc3)C2=O)c(C)n1-c1cccnc1,5,4,-5,-14,13,26
COc1ccc(NC(=O)CCCOc2ccc(Cl)c(C)c2)cc1S(=O)(=O)N1CCOCC1,-16,6,-2,-23,18,-6
CCn1c(-c2cc(-c3ccc(C)cc3)nc3ccccc23)n[nH]c1=S,-1,-12,4,-32,0,98*
CCN(CC(=O)NCc1ccc(Cl)cc1)C(=O)CCc1ccccc1,3,-5,2,-1,1,14
COc1cccc(/C=C/C(=O)OCC(=O)c2c[nH]c3ccccc23)c1,-2,-2,-4,-28,18,9
NCCc1ccn[nH]1,2,2,0,0,1,-6
Cc1ccc(C(C)(C)C)c(OCCN2CCCC2)c1,17,-6,-31,-17,2,14
Cc1ccc(C(=O)Cn2c(C)cc(C)c(C#N)c2=O)cc1,-12,5,5,29*,1,-8
O=C(O)C(Cc1ccccc1)N=C(NS(=O)(=O)c1ccccc1)c1ccccc1 (stereo not given),-4,5,6,-5,1,10
COc1ccc(N=C2C(=O)N3c4c(cccc42)C(C)=CC3(C)C)cc1,3,29*,12,-6,1,-1
